Laboratory results taken from ChEMBL document CHEMBL1153380, “Discovery of potent and orally active 3-alkoxy-5-phenoxy-N-thiazolyl benzamides as novel allosteric glucokinase activators” (Bioorg Med Chem, 2009).
pEC50: −log10 of the molar value. Active and inactive are the calls of the source. The calls are words filed in the database; no cut-off is given here.

Experiments:
Hexokinase-4 [1] = target: T1, Hexokinase-4 (Homo sapiens, UniProt P35557); assay: Activation of flag-tagged human recombinant liver glucokinase expressed in Escherichia coli by glucose-6-phosphate dehydrogenase coupled continuous spectrophotometric assay in presence of 2.5 mM glucose
T1 sequence (P35557 whole entry): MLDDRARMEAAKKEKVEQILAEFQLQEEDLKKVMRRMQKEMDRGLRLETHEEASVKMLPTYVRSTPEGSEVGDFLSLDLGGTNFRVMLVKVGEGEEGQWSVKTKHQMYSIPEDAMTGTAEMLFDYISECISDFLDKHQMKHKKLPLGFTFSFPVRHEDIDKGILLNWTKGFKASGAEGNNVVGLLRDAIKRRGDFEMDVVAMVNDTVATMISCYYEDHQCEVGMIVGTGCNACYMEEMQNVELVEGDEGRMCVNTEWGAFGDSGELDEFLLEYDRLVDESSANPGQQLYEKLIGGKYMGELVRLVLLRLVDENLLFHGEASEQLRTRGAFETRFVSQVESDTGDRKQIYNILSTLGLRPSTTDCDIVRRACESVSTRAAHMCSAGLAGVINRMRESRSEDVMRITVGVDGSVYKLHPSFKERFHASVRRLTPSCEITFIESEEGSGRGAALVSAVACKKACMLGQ

Hexokinase-4 [2] = target: T1, Hexokinase-4; assay: Activation of flag-tagged human recombinant liver glucokinase expressed in Escherichia coli by glucose-6-phosphate dehydrogenase coupled continuous spectrophotometric assay in presence of 10 mM glucose
[3] = Cmax in Sprague-Dawley rat at 3 mg/kg, po; assay type: ADME, organism-based; design: dose 3 mg/kg, route oral; settings: in vivo
[4] = AUC (0 to infinity) in Sprague-Dawley rat at 3 mg/kg, po; assay type: ADME, organism-based; design: time infinity, dose 3 mg/kg, route oral; settings: plasma
[5] = Total clearance in Sprague-Dawley rat at 1 mg/kg, iv; assay type: ADME, organism-based; design: dose 1 mg/kg, route intravenous; settings: in vivo
[6] = Half life in Sprague-Dawley rat at 1 mg/kg, iv; assay type: ADME, organism-based; design: dose 1 mg/kg, route intravenous; settings: in vivo
Rattus norvegicus = assay: Glucose lowering effect in overnight-fasted po dosed Wistar rat assessed as decrease in glucose AUC level administered 30 mins before oral glucose challenge by OGTT; assay type: functional, organism-based
In short: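 Rats dosed orally in 0.5% methylcellulose vehicle, then given an oral glucose challenge (2 g/kg) 30 min later. Plasma glucose measured just before and after the challenge. Glucose AUC used as read-out.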

[7] = Tmax in Sprague-Dawley rat at 3 mg/kg, po; assay type: ADME, organism-based; design: dose 3 mg/kg, route oral; settings: in vivo
Mus musculus = assay: Glucose lowering effect in normal-fed ICR mouse assessed as decrease in plasma glucose AUC level at 30 mg/kg, po; assay type: functional, organism-based; design: dose 30 mg/kg
In short: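 Mice given a single oral dose in 0.5% methylcellulose vehicle. Blood glucose measured just before dosing and at 0.5, 1, 1.5, 2, 3 and 4 h after dosing.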

[8] = AUC (0 to infinity) in Sprague-Dawley rat at 1 mg/kg, iv; assay type: ADME, organism-based; design: time infinity, dose 1 mg/kg, route intravenous; settings: plasma
[9] = Oral bioavailability in Sprague-Dawley rat at 3 mg/kg; assay type: ADME, organism-based; settings: in vivo
[10] = Volume of distribution at steady state in Sprague-Dawley rat at 1 mg/kg, iv; assay type: ADME, organism-based; design: dose 1 mg/kg, route intravenous; settings: in vivo, read-out: Vdss

Row | pEC50 (Hexokinase-4 [1]) | pEC50 (Hexokinase-4 [2]) | SMILES | other results
1 | 5.62 | 6.35 | Cc1csc(NC(=O)c2cccc(Oc3ccccc3F)c2)n1 | 
2 | 4.96 | 5.72 | COc1cc(Oc2ccccc2S(C)(=O)=O)cc(C(=O)Nc2nc(C)cs2)c1 | 
3 | 5.23 | 5.19 | Cc1ccc(Oc2cccc(C(=O)Nc3nc(C)cs3)c2)cc1 | 
4 | < 4.52 | < 4.52 | Cc1csc(NC(=O)c2cc(Oc3ccccc3S(C)(=O)=O)ccc2OC(C)C)n1 | 
5 | 6.48 | 6.89 | Cc1csc(NC(=O)c2cc(Oc3ccc(S(C)(=O)=O)cc3)cc(OC(C)C)c2)n1 | Cmax [3]: 2900 nM; AUC(0-inf) [4]: 12 µM·h; clearance [5]: 4.1 mL/min/kg; half-life [6]: 1.1 h; Activity (Rattus norvegicus): Dose-dependent effect; Tmax [7]: 1 h; Activity (Mus musculus): Active; AUC(0-inf) [8]: 9.7 µM·h; bioavailability [9]: 40%; Vd [10]: 0.4 L/kg
6 | 5.96 | 7.05 | Cc1csc(NC(=O)c2cc(Oc3cccc(S(C)(=O)=O)c3)cc(OC(C)C)c2)n1 | 
7 | 5.27 | 5.72 | CCOc1ccccc1Oc1cccc(C(=O)Nc2nc(C)cs2)c1 | 
8 | 4.68 | 5.38 | Cc1csc(NC(=O)c2cccc(Oc3ccc(F)cc3)c2)n1 | 
9 | 5.49 | 6.09 | Cc1csc(NC(=O)c2cccc(Oc3ccccc3C)c2)n1 | 
10 | 5.66 | 6.31 | COc1ccccc1Oc1cccc(C(=O)Nc2nc(C)cs2)c1 | 
11 | 4.54 | 5.47 | Cc1csc(NC(=O)c2cccc(Oc3ccc(S(C)(=O)=O)cc3)c2)n1 | 
12 | 5.62 | 5.68 | CCOc1cc(Oc2ccccc2S(C)(=O)=O)cc(C(=O)Nc2nc(C)cs2)c1 | 

The next lines start with the compound.

Row | SMILES | pEC50 (Hexokinase-4 [1]) | pEC50 (Hexokinase-4 [2]) | other results
13 | Cc1csc(NC(=O)c2cc(Oc3ccccc3)cc(Oc3ccc(S(C)(=O)=O)cc3)c2)n1 | 6.38 | 6.46 | 
14 | Cc1csc(NC(=O)c2cccc(Oc3ccccc3)c2)n1 | 4.72 | 6.10 | 
15 | Cc1csc(NC(=O)c2cccc(Oc3ccccc3S(C)(=O)=O)c2)n1 | 5.26 | 5.96 | 
16 | Cc1csc(NC(=O)c2cc(Oc3ccccc3)cc(Oc3cccc(S(C)(=O)=O)c3)c2)n1 | 5.96 | 6.03 | 
17 | Cc1csc(NC(=O)c2cccc(Oc3cccc(S(C)(=O)=O)c3)c2)n1 | 4.74 | 5.96 | 
18 | Cc1csc(NC(=O)c2cccc(Oc3cccc(F)c3)c2)n1 | 5.20 | 5.66 | 
19 | Cc1csc(NC(=O)c2cc(Oc3ccccc3S(C)(=O)=O)ccc2Oc2ccccc2)n1 | < 4.52 | < 4.52 | 
20 | Cc1csc(NC(=O)c2cc(Oc3ccccc3S(C)(=O)=O)cc(OC(C)C)c2)n1 | 5.68 | 6.36 | 
21 | Cc1csc(NC(=O)c2cc(Oc3ccccc3)cc(Oc3ccccc3S(C)(=O)=O)c2)n1 | 5.96 | 6.21 | 
22 | Cc1cccc(Oc2cccc(C(=O)Nc3nc(C)cs3)c2)c1 | 5.09 | 5.64 | 
